MT1-MMP act inh = blockers of MT1-MMP proenzyme processing, primary screen, HT1080 RFP-PRO-GFP cells, GFP/RFP fluorescence. GFP/RFP ratio change, % at 20 µM. GFP/RFP ratio fluorescence, overnight; percent of plate control window, DMSO zero. Matrix metalloproteinase-14 (Homo sapiens), P50281. 360,000 tested, 0.061% active;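 active = GFP/RFP ratio change of at least 30% with cell ATP level not reduced by more than half and red fluorescence within 50% of control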
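Assay system: HT1080 RFP-PRO-GFP cells | Dosing: 20 µM single dose, 1% DMSO | Incubation: Cells overnight before dosing, compound overnight, 37 °C, 5% CO2 | Evaluation: GFP/RFP fluorescence ratio | Control set: DMSO-only wells and HT1080 RFP-L50D-GFP cell wells as references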
PolyA inh = polyadenylation inhibitors in yeast reporter cells, primary screen, luminescence, S. cerevisiae | S. cerevisiae SKY197-pL101 polyadenylation reporter, beta-gal luminescence; efflux-impaired pdr1/pdr3 knockout yeast; score 100 = 6 SD above DMSO | AID 1875, 2009 | 300,000 tested, 0.02% active | activity score, % at 12 µM;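 active = lowest replicate activity score at least 50, where 100 means six control SD above control mean; inconclusive = lowest score under 50 but half or more replicates reach 50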;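 note: yeast exposed to compound for 9 h at 30 °C; higher score means more reporter readthrough which indicates perturbed polyadenylation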
SKN-1 inh = suppressors of acrylamide-induced Pgst-4::GFP reporter in worms, primary screen, SKN-1 inhibitor project, whole organism, uHTS, GFP/RFP fluorescence ratio, strain VP596 | C. elegans VP596 Pgst-4::GFP/RFP ratio, 24 h | inhibition, % at 21.8 µM | 360,000 tested, 0.49% active | AID 624304, 2012;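 active = interference check ratio from 0.5 to 1.5 plus GFP to RFP signal ratio inhibition reaching or exceeding a fixed threshold, cut at about 30% in these data, passing the limit was not always enough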
DDE Tn6 FP inh = inhibitors of Tn6 peptide binding to fibrin DD(E), primary screen, biochemical, fluorescence polarization, human fibrin, Tn6 probe. 370,000 tested, 0.21% active. AID 720509, 2013. Fibrinogen beta chain (Homo sapiens), P02675. inhibition, % at 8.3 µM. Fibrin DD(E) TRITC-Tn6 fluorescence polarization displacement;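 active = inhibition above a per-campaign cutoff: mean of compounds within control limits plus 3 SD, cut at about 15% in these data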;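 note: 0% = median of all compound wells on the plate and 100% = blocking peptide control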
Target sequence (P02675 whole entry, looked up): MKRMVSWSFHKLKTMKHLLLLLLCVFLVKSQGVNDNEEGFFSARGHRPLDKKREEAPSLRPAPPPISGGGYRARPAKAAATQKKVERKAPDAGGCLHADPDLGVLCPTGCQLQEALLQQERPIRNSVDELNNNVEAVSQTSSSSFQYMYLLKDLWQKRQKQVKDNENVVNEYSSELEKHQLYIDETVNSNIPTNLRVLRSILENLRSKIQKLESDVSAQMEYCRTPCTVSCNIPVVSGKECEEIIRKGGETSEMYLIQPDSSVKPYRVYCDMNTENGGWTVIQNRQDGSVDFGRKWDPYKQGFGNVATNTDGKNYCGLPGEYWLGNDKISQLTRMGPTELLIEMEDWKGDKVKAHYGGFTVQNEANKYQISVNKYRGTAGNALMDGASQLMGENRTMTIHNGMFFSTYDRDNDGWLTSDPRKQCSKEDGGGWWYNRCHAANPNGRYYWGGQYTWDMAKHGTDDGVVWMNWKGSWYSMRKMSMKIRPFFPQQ
Tn7 DDE FP = inhibitors of Tn7 peptide binding to fibrin DD(E), primary screen, biochemical, fluorescence polarization, human fibrin, Tn7 probe. Fibrinogen beta chain (Homo sapiens), P02675. FP displacement of FITC-Tn7 peptide from fibrin DD(E); 0% = median of compound wells per plate. inhibition, % at 8.3 µM. 370,000 tested, 0.13% active;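 active = inhibition above the mean of compounds falling within the control limits plus 3 SD of them, cut at about 14% in these data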;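 note: 0% = plate median of compound wells and 100% = 10 µM Aha-Tn7 peptide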
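system = human fibrin DD(E) protein | quantity = DD(E) 2 µM final | medium = Tris/NaCl/CaCl2 buffer, pH 7.8 | also added = labelled Tn7 tracer, 0.1 µM | compound dosing = single point at 8.3 µM | timing = compound with protein 10 min, then 3 h after probe, room temperature | signal = FP measurement | benchmarks = Aha-Tn7 high control | repeats = one replicate per compound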
DAGLB inh = DAGLB lipase inhibitors, primary screen, biochemical, fluorescence, HTS | 340,000 tested, 0.059% active | AID 504411, 2011 | inhibition, % at 5.17 µM | Diacylglycerol lipase-beta (Homo sapiens), Q8NCG7 | HEK293T DAGLB membrane lysate, EnzChek fluorogenic substrate; in the data active = inhibition above about 34%;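 note: 0% = enzyme with vehicle and 100% = wells lacking enzyme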
DDE Tn6 FP ctr = DD(E)-Tn6 binding inhibition, counter-screen. shares compounds with DDE Tn6 FP inh. Fibrin DD(E), TRITC-Tn6 fluorescence polarization displacement; 0% = median of compound wells, not DMSO. inhibition, % at 8.3 µM. 680 tested, 2% active. AID 720621;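 active = inhibition above the mean of test compounds lying between the control limits plus 3 SD of those, cut at about 14% in these data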;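 note: 0% = median of compound wells and 100% = wells with Aha-Tn7 blocking peptide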
Tn6 DDE conf = inhibitors of Tn6 peptide binding to fibrin DD(E), confirmation, biochemical, fluorescence polarization, human fibrin, Tn6 probe. inhibition, % at 8.3 µM. AID 720631, 2013. FP displacement of TRITC-Tn6 peptide from DD(E); 0% = per-plate median of test wells. 680 tested, 10% active. shares compounds with DDE Tn6 FP inh;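 active = inhibition above the mean of compounds lying within the control limits plus 3 SD, cut at about 16% in these data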;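 note: 100% = high control wells holding a competing inhibitor peptide at 10 µM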
Numbers without * were called inactive; ? = inconclusive; . = no result given. A selection: hits, their analogues and other compounds. The true share with any hit is near 0.9%.

SMILES | MT1-MMP act inh | PolyA inh | SKN-1 inh | DDE Tn6 FP inh | Tn7 DDE FP | DAGLB inh | DDE Tn6 FP ctr | Tn6 DDE conf
CCCCCn1nnnc1C1(C)CCSCC(=O)N1Cc1ccco1 (centres undefined) | . | . | . | -3 | 2 | . | . | .
O=C(C1CCC1)N1CCc2cc(S(=O)(=O)C3CCN(Cc4ccc(F)cc4)CC3)ccc21 | . | . | . | 8 | 0 | . | . | .
O=C(CCc1nc(-c2ccccc2F)no1)NCCc1c[nH]c2ccccc12 | . | . | . | -3 | 1 | . | . | .
CN(C)c1cccc(/C=C2\CC3(OC(=O)c4ccc(F)cc4)CCCN2C3)c1 (centres undefined) | . | . | . | 4 | 3 | . | . | .
COc1ccc(Cl)cc1NC(=O)COC(=O)CCNC(C)=O | 1 | 4 | 2 | 17* | 6 | -1 | 9 | 5
CCCNC(=O)Nc1ccsc1C(=O)OC | 1 | -5 | 11 | 15* | 5 | -2 | 4 | 2
CC1(C)CC(CCN(Cc2ccccc2)C(=O)c2ccco2)(c2ccccc2)CCO1 (centres undefined) | -10 | 11 | 5 | -3 | 5 | -1 | . | .
Cc1ccc(S(=O)(=O)N2CCN(c3nc(C)c4c(c3C#N)CC(C)(C)OC4)CC2)cc1 | -5 | . | 7 | 16* | 1 | -7 | 0 | -5
COc1ccc(/C=N/NC2=NS(=O)(=O)c3ccccc32)cc1 | 1 | -7 | 4 | 11 | -4 | 0 | . | .
CN(Cc1cn(Cc2cccc(Cl)c2)nn1)C1CN(Cc2cn(Cc3cccc(Cl)c3)nn2)S(=O)(=O)C1 (centres undefined) | 2 | . | -7 | 16* | 2 | . | -8 | -8
Cc1cccc(N/C=C/C(=O)c2ccc(Cl)cc2)c1 | 2 | -21 | 27 | -12 | 2 | -5 | . | .
COc1ccc(S(=O)(=O)NCc2ccc3c(c2)cc(C)n3C)cc1 | 46 | 8 | 56 | 51* | 0 | 12 | -4 | -7
Cc1cc(-c2csc(Nc3ccccn3)n2)ccc1F | -1 | -7 | 22 | 4 | 7 | -5 | . | .
COc1ccc(-c2nnc3sc(-c4ccco4)nn23)cc1OC | 5 | -11 | 22 | 15* | 4 | -3 | 8 | -6
COc1ccc(NS(=O)(=O)c2ccc3nc(COc4ccc5ccccc5c4)[nH]c3c2)cc1 | 2 | -3 | 12 | 54* | 4 | 1 | -1 | -10
N#Cc1ccc(OCC(=O)N(C2CCCCC2)C2CCS(=O)(=O)C2)cc1 (centres undefined) | -3 | . | 8 | 16* | -1 | 0 | 10 | 6
O=C(O)c1ccccc1Sc1c([N+](=O)[O-])cc(C(F)(F)F)cc1[N+](=O)[O-] | 2 | 33 | 5 | 35* | 12 | 6 | 0 | 0
COCc1cn(-c2cccc(-c3noc4c3C(=O)N(CC(=O)N3CCOCC3)CC4)c2)nn1 | . | . | . | -2 | 1 | . | . | .
CC(COc1ccccc1C#N)CN1CCC(C(O)(c2ccccc2)c2ccccc2)CC1 (centres undefined) | . | . | . | 16* | 8 | . | 1 | 2
CCOc1cc(CNCCCN2CCOCC2)ccc1OCC(=O)Nc1cccc2ccccc12 | 6 | 2 | 3 | 18* | 10 | -2 | -4 | -5
CC(C)C[C@@H]1COc2cc(Br)ccc2S(=O)(=O)N1Cc1cn(Cc2ccc(F)cc2)nn1 | . | . | . | 4 | 2 | . | . | .

Bioassay records (PubChem)
